Data: ChEMBL document CHEMBL1134845, “Syntheses and biological activities of a novel group of steroidal derived inhibitors for human Cdc25A protein phosphatase” (J Med Chem, 2001)
Blank lines part the entries; values can stand above or below the molecule they belong to.

Key:
[1] = molecular target: T1, M-phase inducer phosphatase 1 (Homo sapiens, UniProt P30304); assay: Inhibitory activity tested against cell division cycle 25A (assay using p-nitro phenyl phosphate (pNPP) as substrate)
T1 sequence (P30304 whole entry): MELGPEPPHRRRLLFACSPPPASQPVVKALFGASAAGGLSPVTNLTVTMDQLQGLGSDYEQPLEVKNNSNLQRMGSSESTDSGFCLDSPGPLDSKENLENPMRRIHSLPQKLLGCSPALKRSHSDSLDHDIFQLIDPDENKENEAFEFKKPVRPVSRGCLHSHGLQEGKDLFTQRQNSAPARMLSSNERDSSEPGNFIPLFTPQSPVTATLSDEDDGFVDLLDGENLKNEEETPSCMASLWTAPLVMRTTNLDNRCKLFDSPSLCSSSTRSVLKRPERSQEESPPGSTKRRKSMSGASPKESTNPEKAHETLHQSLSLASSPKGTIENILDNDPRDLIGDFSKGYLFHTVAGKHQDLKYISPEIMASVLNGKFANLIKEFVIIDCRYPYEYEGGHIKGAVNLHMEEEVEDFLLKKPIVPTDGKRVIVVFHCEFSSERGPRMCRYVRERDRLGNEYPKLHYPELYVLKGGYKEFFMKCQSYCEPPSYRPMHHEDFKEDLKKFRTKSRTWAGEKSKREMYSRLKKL

[2] = molecular target: T2, Receptor-type tyrosine-protein phosphatase C (Homo sapiens, UniProt P08575); assay: Inhibitory activity tested against Human CD45 Phosphatase (assay using p-nitrophenyl phosphate (pNPP) as substrate)
T2 sequence (P08575 whole entry): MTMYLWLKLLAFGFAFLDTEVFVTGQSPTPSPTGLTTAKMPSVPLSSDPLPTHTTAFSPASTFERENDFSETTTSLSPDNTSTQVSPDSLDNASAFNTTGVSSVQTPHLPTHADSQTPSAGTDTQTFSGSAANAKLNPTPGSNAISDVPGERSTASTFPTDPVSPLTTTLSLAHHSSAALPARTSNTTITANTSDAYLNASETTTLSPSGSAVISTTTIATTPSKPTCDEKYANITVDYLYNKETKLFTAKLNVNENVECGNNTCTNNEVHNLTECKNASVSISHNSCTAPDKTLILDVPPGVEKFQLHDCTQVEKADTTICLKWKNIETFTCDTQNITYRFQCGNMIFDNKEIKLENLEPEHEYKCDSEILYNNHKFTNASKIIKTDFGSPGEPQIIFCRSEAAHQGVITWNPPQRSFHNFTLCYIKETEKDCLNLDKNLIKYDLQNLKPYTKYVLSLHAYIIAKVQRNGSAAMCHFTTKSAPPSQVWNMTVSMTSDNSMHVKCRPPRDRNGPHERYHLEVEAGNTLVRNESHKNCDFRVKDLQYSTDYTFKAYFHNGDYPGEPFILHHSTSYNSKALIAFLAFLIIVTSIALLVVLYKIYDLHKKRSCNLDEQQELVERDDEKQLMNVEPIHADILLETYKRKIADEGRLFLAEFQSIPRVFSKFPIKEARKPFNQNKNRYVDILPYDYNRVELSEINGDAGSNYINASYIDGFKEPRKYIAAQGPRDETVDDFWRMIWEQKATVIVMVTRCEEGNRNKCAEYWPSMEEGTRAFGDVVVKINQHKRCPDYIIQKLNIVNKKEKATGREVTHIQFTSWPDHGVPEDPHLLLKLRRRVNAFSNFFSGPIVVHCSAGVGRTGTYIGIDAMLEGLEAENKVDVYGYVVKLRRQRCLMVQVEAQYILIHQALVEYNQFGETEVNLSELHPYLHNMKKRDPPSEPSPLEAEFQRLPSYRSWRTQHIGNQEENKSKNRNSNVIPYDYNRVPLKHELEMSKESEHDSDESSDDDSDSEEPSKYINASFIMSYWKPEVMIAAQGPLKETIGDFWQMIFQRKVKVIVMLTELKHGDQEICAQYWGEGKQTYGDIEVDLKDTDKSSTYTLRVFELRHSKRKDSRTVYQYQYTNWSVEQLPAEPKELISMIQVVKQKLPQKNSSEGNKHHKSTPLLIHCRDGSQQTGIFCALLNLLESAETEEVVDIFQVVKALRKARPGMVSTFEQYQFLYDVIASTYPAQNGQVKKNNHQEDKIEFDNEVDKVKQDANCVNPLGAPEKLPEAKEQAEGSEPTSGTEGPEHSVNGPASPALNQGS

[3] = molecular target: T1, M-phase inducer phosphatase 1; assay: Inhibitory activity tested against cell division cycle 25A (assay using fluorescein diphosphate (FDP) as substrate)
Procedure, shortened: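 Recombinant human GST-Cdc25A fusion protein, each batch calibrated so that FDP was dephosphorylated linearly over 20 min. Fluorescein diphosphate was the substrate. Reactions ran 15 min at 25 °C in the dark and were stopped with sodium orthovanadate. IC50 came from at least two independent runs, each in triplicate.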

[4] = system: NCI-H23; assay: Growth inhibitory activity was determined against NCI-H23 cancer cell line of non-small cell lung cancer; type: functional, Homo sapiens; settings: Homo sapiens, NCI-H23
Procedure, shortened: (§1)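 NCI 60 human tumour cell line screen run at the National Cancer Institute. Cell growth and viability read with the protein stain sulforhodamine B, which binds basic amino acids of cells left attached after washing. […] MG MID is the mean GI50 calculated over all panels.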

[5] = system: BT-549 (Homo sapiens); assay: Growth inhibitory activity was determined against BT-549 cancer cell line of Breast cancer; settings: Homo sapiens, BT-549
[6] = system: PC-3; assay: Growth inhibitory activity was determined against PC-3 cancer cell line of Prostate cancer; type: functional; settings: Homo sapiens; procedure, shortened: as §1
[7] = system: HCC 2998; assay: Growth inhibitory activity was determined against HCC2998 cancer cell line colon cancer; type: functional, Homo sapiens; settings: Homo sapiens, HCC 2998; procedure, shortened: as §1
[8] = system: COLO 205; assay: Growth inhibitory activity was determined against COLO 205 cancer cell line colon cancer; type: functional, Homo sapiens; settings: Homo sapiens, COLO 205; procedure, shortened: as §1
[9] = system: HT-29; assay: Growth inhibitory activity was determined against HT-29 cancer cell line colon cancer; type: functional, Homo sapiens; settings: Homo sapiens, HT-29; procedure, shortened: as §1
[10] = system: A549; assay: Growth inhibitory activity was determined against A549/ATCC cancer cell line of non-small cell lung cancer; type: functional, Homo sapiens; settings: Homo sapiens, A549; procedure, shortened: as §1
[11] = system: LOX IMVI; assay: Growth inhibitory activity was determined against LOX IMVI cancer cell line of melanoma; type: functional, Homo sapiens; settings: Homo sapiens, LOX IMVI; procedure, shortened: as §1
[12] = system: SF-539; assay: Growth inhibitory activity was determined against SF-539 cancer cell line of CNS cancer; type: functional; settings: Homo sapiens; procedure, shortened: as §1
[13] = system: OVCAR-3; assay: Growth inhibitory activity was determined against OVCAR-3 cancer cell line of Ovarian cancer; type: functional; settings: Homo sapiens; procedure, shortened: as §1
[14] = system: NCI/ADR-RES; assay: Growth inhibitory activity was determined against NCI/ADR-RES cancer cell line of Breast cancer; type: functional, Homo sapiens; settings: Homo sapiens, NCI/ADR-RES; procedure, shortened: as §1
[15] = system: OVCAR-8; assay: Growth inhibitory activity was determined against OVCAR-8 cancer cell line of Ovarian cancer; type: functional; settings: Homo sapiens; procedure, shortened: as §1
[16] = system: NCI-H522; assay: Growth inhibitory activity was determined against NCI-H522 cancer cell line of non-small cell lung cancer; type: functional; settings: Homo sapiens; procedure, shortened: as §1
[17] = system: SK-MEL-5; assay: Growth inhibitory activity was determined against SK-MEL-5 cancer cell line of melanoma; type: functional, Homo sapiens; settings: Homo sapiens, SK-MEL-5; procedure, shortened: as §1
[18] = system: T47D; assay: Growth inhibitory activity was determined against T-47D cancer cell line of Breast cancer; type: functional, Homo sapiens; settings: Homo sapiens, T47D; procedure, shortened: as §1
[19] = system: SF-268; assay: Growth inhibitory activity was determined against SF-268 cancer cell line of CNS cancer; type: functional; settings: Homo sapiens; procedure, shortened: as §1
[20] = system: UO-31; assay: Growth inhibitory activity was determined against UO-31 cancer cell line of Renal cancer; type: functional; settings: Homo sapiens; procedure, shortened: as §1
[21] = system: 786-0; assay: Growth inhibitory activity was determined against 786-0 cancer cell line of Renal cancer; type: functional; settings: Homo sapiens; procedure, shortened: as §1
[22] = system: SN12C; assay: Growth inhibitory activity was determined against SN12C cancer cell line of Renal cancer; type: functional; settings: Homo sapiens; procedure, shortened: as §1
[23] = system: 786-0; assay: Growth inhibitory activity was determined against 786-0 cancer cell line of renal cancer; type: functional; settings: Homo sapiens; procedure, shortened: as §1
[24] = system: SN12C; assay: Growth inhibitory activity was determined against SN12C cancer cell line of renal cancer; type: functional; settings: Homo sapiens; procedure, shortened: as §1
[25] = system: UO-31; assay: Growth inhibitory activity was determined against UO-31 cancer cell line of renal cancer; type: functional; settings: Homo sapiens; procedure, shortened: as §1
[26] = system: U-251; assay: Growth inhibitory activity was determined against U-251 cancer cell line of CNS cancer; type: functional; settings: Homo sapiens; procedure, shortened: as §1

IC50 [1]: 11.7 µM
IC50 [2]: > 100 µM
IC50 [3]: 1.1 µM
Compound: CC(C)CCC[C@@H](C)[C@H]1CC[C@H]2[C@@H]3CC[C@H]4C[C@@H](OC(=S)S)CC[C@]4(C)[C@H]3CC[C@]12C

IC50 [3]: 2.1 µM
Compound: CC(C)CCC[C@@H](C)[C@H]1CC[C@H]2[C@@H]3CC[C@H]4C[C@@H](O/C(S)=N\c5ccccc5)CC[C@]4(C)[C@H]3CC[C@]12C

GI50 [4]: 5.27 µM
GI50 [5]: 5.16 µM
GI50 [6]: 7.15 µM
GI50 [7]: 5.36 µM
GI50 [8]: 5.29 µM
GI50 [9]: 4.69 µM
GI50 [10]: 5.09 µM
GI50 [13]: 5.25 µM
GI50 [15]: 4.88 µM
GI50 [16]: > 25 µM
GI50 [17]: 7.04 µM
IC50 [3]: 2.2 µM
GI50 [18]: 6.69 µM
GI50 [21]: 8.45 µM
Compound: CC(C)CCCC(C)[C@H]1CC[C@H]2[C@H](CC(=O)O)[C@@H](C(C)CCCCC#N)CC[C@]12C (stereo in doubt; 21)
GI50 [11]: 4.86 µM
GI50 [12]: 10.8 µM
GI50 [14]: 5.34 µM
GI50 [19]: > 25 µM
GI50 [20]: 9.97 µM
GI50 [22]: 6.05 µM

GI50 [23]: 1.44 µM
GI50 [4]: 4.85 µM
GI50 [5]: 5.07 µM
GI50 [6]: 4.22 µM
GI50 [8]: 4.76 µM
GI50 [9]: 2.63 µM
GI50 [10]: 4.27 µM
GI50 [13]: 4 µM
GI50 [15]: 1.97 µM
GI50 [16]: 6.1 µM
GI50 [17]: 4.37 µM
GI50 [18]: 4.09 µM
GI50 [26]: 3.46 µM
Compound: CC(C)CCC[C@@H](C)[C@H]1CC[C@H]2[C@@H]3CC(=O)N4C(=O)C=CCC[C@]4(C)[C@H]3CC[C@]12C
GI50 [24]: 3.46 µM
GI50 [11]: 0.84 µM
GI50 [12]: 4.46 µM
GI50 [14]: 6.05 µM
GI50 [25]: 2.95 µM
GI50 [19]: > 25 µM

IC50 [3]: > 100 µM
Compound: CCOC(=O)CC(=O)CSC(=S)O[C@H]1CC[C@@]2(C)[C@@H](CC[C@@H]3[C@@H]2CC[C@]2(C)[C@@H]([C@H](C)CCCC(C)C)CC[C@@H]32)C1

IC50 [3]: 36.3 µM
Compound: C/C(=C/C/C=C\C#N)[C@H]1CC[C@]2(C)[C@@H](C(C)CCCC(C)C)CC[C@H]2[C@@H]1CC(=O)O (some centres undefined)

IC50 [3]: > 50 µM
Compound: CC(C)CCC[C@@H](C)[C@H]1CC[C@H]2[C@@H]3CC(=O)O[C@@](C)(CC/C=C\C#N)[C@H]3CC[C@]12C

IC50 [3]: > 100 µM
Compound: CCOC(=O)C(C)SC(=S)O[C@H]1CC[C@@]2(C)[C@@H](CC[C@@H]3[C@@H]2CC[C@]2(C)[C@@H]([C@H](C)CCCC(C)C)CC[C@@H]32)C1 (some centres undefined)

IC50 [3]: 5.8 µM
Compound: CC(C)CCC[C@@H](C)[C@H]1CC[C@H]2[C@H](CC(=O)O)[C@@H]([C@@]3(C)CC=CCC3=O)CC[C@]12C

IC50 [3]: 2.9 µM
Compound: C=C(CCC(CC#N)OCC)[C@H]1CC[C@]2(C)[C@@H](C(C)CCCC(C)C)CC[C@H]2[C@@H]1CC(=O)O (some centres undefined)
